Assays:
[1] = target: 72 kDa type IV collagenase (Homo sapiens, UniProt P08253); assay: Inhibition of human recombinant MMP2 expressed in mouse myeloma cells; assay type: cell-based
Outline: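 Recombinant human pro-MMP-2 from transfected mouse myeloma cells, activated with APMA (2 mM, 1 h, 37 °C) and used at 2.9 nM final. It was preincubated 4 h at 25 °C with inhibitor (seven concentrations) in Tris 50 mM pH 7.5 buffer with 1% DMSO. Mca-Lys-Pro-Leu-Gly-Leu-Dpa-Ala-Arg-NH2 fluorescence (ex 325/em 400 nm) was read every 15 s for 20 min, in triplicate. IC50 from Vi/Vo = 1/(1+[I]/IC50).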

Stromelysin-1 [2] = target: T1, Stromelysin-1 (Homo sapiens, UniProt P08254); assay: Inhibition of MMP3
Outline: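 Purchased MMP-3 at 1 nM final was preincubated with inhibitor (seven concentrations) for 4 h at 25 °C in Tris pH 7.5 assay buffer containing CaCl2, Brij 35 and 1% DMSO. Substrate was Mca-Arg-Pro-Lys-Pro-Val-Glu-Nva-Trp-Arg-Lys(Dnp)-NH2, with fluorescence (ex 325/em 400 nm) read every 15 s over 20 min, in triplicate. IC50 from initial velocities via Vi/Vo = 1/(1+[I]/IC50).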
Target sequence in this assay (P08254 whole entry): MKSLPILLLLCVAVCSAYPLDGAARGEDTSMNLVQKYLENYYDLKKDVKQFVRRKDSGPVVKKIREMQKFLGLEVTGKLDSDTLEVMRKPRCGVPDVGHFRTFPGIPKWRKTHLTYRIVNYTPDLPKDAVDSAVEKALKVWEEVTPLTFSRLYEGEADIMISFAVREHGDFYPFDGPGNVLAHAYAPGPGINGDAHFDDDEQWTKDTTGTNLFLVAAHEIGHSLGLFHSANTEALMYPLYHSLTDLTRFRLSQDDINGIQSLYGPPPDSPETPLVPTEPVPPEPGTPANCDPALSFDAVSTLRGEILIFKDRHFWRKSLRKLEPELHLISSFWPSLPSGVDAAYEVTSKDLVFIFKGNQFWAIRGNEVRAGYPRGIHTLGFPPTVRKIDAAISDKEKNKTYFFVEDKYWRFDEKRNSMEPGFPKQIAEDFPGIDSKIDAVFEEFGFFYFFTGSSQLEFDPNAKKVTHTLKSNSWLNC

Interstitial collagenase = target: T2, Interstitial collagenase (Homo sapiens, UniProt P03956); assay: Inhibition of MMP1
T2 sequence (P03956 whole entry): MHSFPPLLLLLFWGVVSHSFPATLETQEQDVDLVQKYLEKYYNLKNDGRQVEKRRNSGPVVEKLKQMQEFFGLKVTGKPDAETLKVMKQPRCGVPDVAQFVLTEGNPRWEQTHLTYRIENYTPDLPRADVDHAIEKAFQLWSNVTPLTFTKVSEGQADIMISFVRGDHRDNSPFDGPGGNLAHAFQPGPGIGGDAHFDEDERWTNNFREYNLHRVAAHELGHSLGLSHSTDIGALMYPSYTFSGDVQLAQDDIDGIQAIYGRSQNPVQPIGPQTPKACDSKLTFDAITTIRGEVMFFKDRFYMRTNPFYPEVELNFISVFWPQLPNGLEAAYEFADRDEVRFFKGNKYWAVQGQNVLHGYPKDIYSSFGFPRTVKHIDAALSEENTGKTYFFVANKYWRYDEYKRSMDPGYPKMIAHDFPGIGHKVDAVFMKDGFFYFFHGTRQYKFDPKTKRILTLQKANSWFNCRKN
Outline: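 Pro-MMP-1 from a commercial source, activated with APMA (2 mM, 1 h, 37 °C). Enzyme at 0.20 nM final was preincubated 4 h at 25 °C with inhibitor at seven concentrations in Tris 50 mM pH 7.5, NaCl, CaCl2, Brij 35 and 1% DMSO. Mca-Lys-Pro-Leu-Gly-Leu-Dpa-Ala-Arg-NH2 was added and fluorescence (ex 325/em 400 nm) read every 15 s for 20 min, in triplicate. IC50 from Vi/Vo = 1/(1+[I]/IC50).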

Collagenase 3 [3] = target: T3, Collagenase 3 (Homo sapiens, UniProt P45452); assay: Inhibition of MMP13
Outline: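 Purchased pro-MMP-13 was APMA-activated (1 mM, 0.5 h, 37 °C) and used at 0.66 nM final. It was preincubated with inhibitor (seven concentrations) for 4 h at 25 °C in Tris pH 7.5 buffer with CaCl2, Brij 35 and 1% DMSO. Cleavage of Mca-Lys-Pro-Leu-Gly-Leu-Dpa-Ala-Arg-NH2 was followed by fluorescence (ex 325/em 400 nm) every 15 s for 20 min, in triplicate. IC50 fitted to Vi/Vo = 1/(1+[I]/IC50).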

[4] = target: T4, Matrix metalloproteinase-14 (Homo sapiens, UniProt P50281); assay: Inhibition of MMP14
Outline: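 Commercial MMP-14 at 1 nM final, preincubated 4 h at 25 °C with inhibitor at seven concentrations in Tris 50 mM pH 7.5/NaCl/CaCl2/Brij 35 buffer with 1% DMSO. Read-out was fluorogenic substrate Mca-Lys-Pro-Leu-Gly-Leu-Dpa-Ala-Arg-NH2 hydrolysis (ex 325, em 400 nm), recorded every 15 s for 20 min, in triplicate. IC50 from Vi/Vo = 1/(1+[I]/IC50).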

Matrilysin = target: T5, Matrilysin (Homo sapiens, UniProt P09237); assay: Inhibition of MMP7
T5 sequence (P09237 whole entry): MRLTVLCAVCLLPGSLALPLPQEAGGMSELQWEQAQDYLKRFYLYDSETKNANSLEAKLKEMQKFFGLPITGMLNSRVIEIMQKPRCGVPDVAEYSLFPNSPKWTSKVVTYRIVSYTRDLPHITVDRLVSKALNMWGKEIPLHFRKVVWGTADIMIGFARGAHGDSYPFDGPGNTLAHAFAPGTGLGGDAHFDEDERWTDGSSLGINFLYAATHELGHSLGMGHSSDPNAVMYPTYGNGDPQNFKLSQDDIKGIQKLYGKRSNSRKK
Outline: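 Pro-MMP-7 from a commercial source, activated with APMA (1 mM, 1 h, 37 °C) and used at 2.4 nM final. It was preincubated 4 h at 25 °C with inhibitor at seven concentrations in Tris pH 7.5 buffer (CaCl2, Brij 35, 1% DMSO). Mca-Lys-Pro-Leu-Gly-Leu-Dpa-Ala-Arg-NH2 cleavage was monitored fluorimetrically (ex 325/em 400 nm) every 15 s for 20 min, in triplicate. IC50 via Vi/Vo = 1/(1+[I]/IC50).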

[5] = target: T6, Matrix metalloproteinase-9 (Homo sapiens, UniProt P14780); assay: Inhibition of human recombinant MMP9 expressed in mouse myeloma cells; assay type: cell-based
T6 sequence (P14780 whole entry): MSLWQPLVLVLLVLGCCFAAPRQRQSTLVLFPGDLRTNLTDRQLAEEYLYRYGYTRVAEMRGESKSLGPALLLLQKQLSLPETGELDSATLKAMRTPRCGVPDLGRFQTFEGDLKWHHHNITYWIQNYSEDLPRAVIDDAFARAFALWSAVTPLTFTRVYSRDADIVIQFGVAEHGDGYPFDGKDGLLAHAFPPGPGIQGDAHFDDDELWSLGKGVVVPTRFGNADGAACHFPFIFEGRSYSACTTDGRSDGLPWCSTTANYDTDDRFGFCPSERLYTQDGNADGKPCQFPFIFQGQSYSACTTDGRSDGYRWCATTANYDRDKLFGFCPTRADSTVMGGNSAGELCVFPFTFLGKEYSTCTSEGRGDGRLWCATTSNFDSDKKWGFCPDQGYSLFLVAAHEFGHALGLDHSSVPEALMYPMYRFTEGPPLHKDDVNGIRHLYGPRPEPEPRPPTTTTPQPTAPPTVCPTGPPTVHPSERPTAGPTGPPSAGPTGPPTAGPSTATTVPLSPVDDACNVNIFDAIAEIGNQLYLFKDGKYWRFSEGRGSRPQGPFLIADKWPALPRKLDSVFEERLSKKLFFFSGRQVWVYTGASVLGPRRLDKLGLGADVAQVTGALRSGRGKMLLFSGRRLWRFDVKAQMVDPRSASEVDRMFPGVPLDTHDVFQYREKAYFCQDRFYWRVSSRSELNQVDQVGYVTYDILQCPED
Outline: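 Human pro-MMP-9 expressed in transfected mouse myeloma cells, APMA-activated (1 mM, 1 h, 37 °C) and used at 2.7 nM final. Preincubated 4 h at 25 °C with inhibitor at seven concentrations in Tris pH 7.5/CaCl2/Brij 35 buffer with 1% DMSO. Fluorogenic Mca-Lys-Pro-Leu-Gly-Leu-Dpa-Ala-Arg-NH2 hydrolysis (ex 325/em 400 nm) was read every 15 s for 20 min, in triplicate. IC50 via Vi/Vo = 1/(1+[I]/IC50).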

Neutrophil collagenase = Neutrophil collagenase (Homo sapiens, UniProt P22894); assay: Inhibition of MMP8
Sequence of Neutrophil collagenase (P22894 whole entry): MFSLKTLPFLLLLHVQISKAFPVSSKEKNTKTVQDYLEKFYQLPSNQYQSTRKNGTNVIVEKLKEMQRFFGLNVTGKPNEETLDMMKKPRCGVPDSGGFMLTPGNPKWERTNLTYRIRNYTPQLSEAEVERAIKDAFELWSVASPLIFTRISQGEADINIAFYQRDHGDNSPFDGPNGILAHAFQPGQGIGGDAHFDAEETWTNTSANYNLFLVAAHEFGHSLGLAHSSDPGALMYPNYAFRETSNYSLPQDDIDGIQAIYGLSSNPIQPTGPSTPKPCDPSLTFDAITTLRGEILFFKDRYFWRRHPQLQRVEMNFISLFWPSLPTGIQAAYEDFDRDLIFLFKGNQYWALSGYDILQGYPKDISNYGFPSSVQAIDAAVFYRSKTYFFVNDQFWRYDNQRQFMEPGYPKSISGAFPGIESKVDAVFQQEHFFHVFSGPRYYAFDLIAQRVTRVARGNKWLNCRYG

Stromelysin-1 [6] = target: T1, Stromelysin-1; assay: Inhibition of MMP3 at 100 uM
Target sequence in this assay (P08254 100-477 limits assumed): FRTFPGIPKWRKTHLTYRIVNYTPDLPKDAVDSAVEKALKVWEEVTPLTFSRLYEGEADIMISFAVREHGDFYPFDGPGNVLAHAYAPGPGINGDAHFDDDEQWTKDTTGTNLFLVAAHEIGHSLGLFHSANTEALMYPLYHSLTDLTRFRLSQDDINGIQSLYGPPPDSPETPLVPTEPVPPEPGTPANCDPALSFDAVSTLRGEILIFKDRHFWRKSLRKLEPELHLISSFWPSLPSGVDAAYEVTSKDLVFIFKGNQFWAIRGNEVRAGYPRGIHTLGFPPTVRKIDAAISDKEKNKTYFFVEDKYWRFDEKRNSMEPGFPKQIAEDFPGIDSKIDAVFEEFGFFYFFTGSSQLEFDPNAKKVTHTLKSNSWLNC

[7] = target: T7, Interstitial collagenase (Homo sapiens) (UniProt P03956); assay: Inhibition of human recombinant MMP1 at 100 uM
T7 sequence (whole entry): T2 sequence (P03956 whole entry)

[8] = target: T4, Matrix metalloproteinase-14; settings: 100 uM
[9] = target: T8, Matrilysin (Homo sapiens) (UniProt P09237); assay: Inhibition of MMP7 at 100 uM
T8 sequence (whole entry): T5 sequence (P09237 whole entry)

Collagenase 3 [10] = target: T3, Collagenase 3; assay: Inhibition of MMP13 at 100 uM
[11] = target: T6, Matrix metalloproteinase-9; assay: Inhibition of human recombinant MMP9 expressed in mouse myeloma cells at 100 uM; assay type: cell-based

Sequence of 72 kDa type IV collagenase (P08253 whole entry): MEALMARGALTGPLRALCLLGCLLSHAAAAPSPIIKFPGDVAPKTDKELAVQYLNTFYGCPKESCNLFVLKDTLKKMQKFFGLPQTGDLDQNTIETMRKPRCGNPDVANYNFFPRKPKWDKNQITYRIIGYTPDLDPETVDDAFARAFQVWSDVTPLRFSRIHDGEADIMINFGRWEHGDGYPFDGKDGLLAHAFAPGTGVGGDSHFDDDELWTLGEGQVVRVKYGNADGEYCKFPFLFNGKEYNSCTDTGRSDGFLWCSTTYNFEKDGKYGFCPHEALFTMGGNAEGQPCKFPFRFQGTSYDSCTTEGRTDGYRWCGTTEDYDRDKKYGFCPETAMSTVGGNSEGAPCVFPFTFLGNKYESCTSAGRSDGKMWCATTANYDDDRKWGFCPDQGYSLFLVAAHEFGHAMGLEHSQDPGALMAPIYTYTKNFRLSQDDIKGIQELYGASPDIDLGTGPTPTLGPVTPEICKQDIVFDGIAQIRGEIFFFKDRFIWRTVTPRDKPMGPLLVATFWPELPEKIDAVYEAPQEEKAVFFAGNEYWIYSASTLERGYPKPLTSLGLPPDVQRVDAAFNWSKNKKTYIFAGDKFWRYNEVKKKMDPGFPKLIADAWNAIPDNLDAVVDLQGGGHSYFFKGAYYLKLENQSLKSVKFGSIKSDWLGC

Question: Which IC50 [1] does the source give for `CC(C)[C@H](NS(=O)(=O)c1ccc(-c2cccc(Cl)c2)cc1)P(=O)(O)O` here?
Answer: 30 nM

Question: What about the IC50 (Stromelysin-1 [2]) of the same compound?
Answer: 440 nM

Question: What about the IC50 (Interstitial collagenase) of the same compound?
Answer: 320 nM

Question: What about the IC50 (Collagenase 3 [3]) of the same compound?
Answer: 24 nM

Question: And the IC50 [4]?
Answer: 75 nM

Question: And the IC50 (Matrilysin)?
Answer: 2900 nM

Question: What about the IC50 [5] of the same compound?
Answer: 160 nM

Question: And the IC50 (Neutrophil collagenase)?
Answer: 1.3 nM

Question: For `CC(C)[C@H](NS(=O)(=O)c1ccc(-c2cccc(F)c2)cc1)P(=O)(O)O`, which IC50 [1] is on record?
Answer: 53 nM

Question: What about the IC50 (Stromelysin-1 [2]) of the same compound?
Answer: 1200 nM

Question: And the IC50 (Interstitial collagenase)?
Answer: 590 nM

Question: And the IC50 (Collagenase 3 [3])?
Answer: 63 nM

Question: And the IC50 [4]?
Answer: 180 nM

Question: And the IC50 (Matrilysin)?
Answer: 20000 nM

Question: And the IC50 [5]?
Answer: 170 nM

Question: What about the IC50 (Neutrophil collagenase) of the same compound?
Answer: 2.4 nM

Question: What does the source list for `CC(C)Oc1ccc(-c2ccc(S(=O)(=O)N[C@@H](C(C)C)P(=O)(O)O)cc2)cc1`?
Answer: IC50 [1]: 1.8 nM; IC50 (Stromelysin-1 [2]): 36 nM; IC50 (Interstitial collagenase): 600 nM; IC50 (Collagenase 3 [3]): 4.2 nM; IC50 [4]: 130 nM; IC50 (Matrilysin): 2000 nM; IC50 [5]: 24 nM; IC50 (Neutrophil collagenase): 1.5 nM

Question: With `CCOc1ccc(-c2ccc(S(=O)(=O)N[C@@H](C(C)C)P(=O)(O)O)cc2)cc1` as the compound, how does the IC50 [1] read?
Answer: 0.39 nM

Question: What about the IC50 (Stromelysin-1 [2]) of the same compound?
Answer: 12 nM

Question: What about the IC50 (Interstitial collagenase) of the same compound?
Answer: 450 nM

Question: What about the IC50 (Collagenase 3 [3]) of the same compound?
Answer: 1.1 nM

Question: And the IC50 [4]?
Answer: 11 nM

Question: And the IC50 (Matrilysin)?
Answer: 450 nM

Question: What about the IC50 [5] of the same compound?
Answer: 0.56 nM

Question: What about the IC50 (Neutrophil collagenase) of the same compound?
Answer: 0.37 nM

Question: For `Cc1cccc(-c2ccc(S(=O)(=O)N[C@@H](C(C)C)P(=O)(O)O)cc2)c1`, which IC50 [1] is on record?
Answer: 24 nM

Question: And the IC50 (Stromelysin-1 [2])?
Answer: 230 nM

Question: And the IC50 (Interstitial collagenase)?
Answer: 320 nM

Question: And the IC50 (Collagenase 3 [3])?
Answer: 15 nM

Question: What about the IC50 [4] of the same compound?
Answer: 26 nM

Question: And the IC50 (Matrilysin)?
Answer: 1100 nM

Question: And the IC50 [5]?
Answer: 64 nM

Question: What about the IC50 (Neutrophil collagenase) of the same compound?
Answer: 0.4 nM

Question: How did the IC50 [1] turn out when `COc1ccc(CCc2ccc(S(=O)(=O)N[C@@H](C(C)C)P(=O)(O)O)cc2)cc1` was run?
Answer: 790 nM

Question: What about the inhibition (Stromelysin-1 [6]) of the same compound?
Answer: 31%

Question: And the inhibition [7]?
Answer: 9%

Question: What about the IC50 (Collagenase 3 [3]) of the same compound?
Answer: 480 nM

Question: And the IC50 [4]?
Answer: 40000 nM

Question: And the IC50 (Matrilysin)?
Answer: 130000 nM

Question: And the IC50 [5]?
Answer: 680 nM

Question: And the IC50 (Neutrophil collagenase)?
Answer: 110 nM

Question: With `COc1ccc(-c2ccc(S(=O)(=O)N[C@@H](C(C)C)P(=O)(O)O)cc2)cc1` as the compound, how does the IC50 [1] read?
Answer: 1.5 nM

Question: And the IC50 (Stromelysin-1 [2])?
Answer: 52 nM

Question: And the IC50 (Interstitial collagenase)?
Answer: 150 nM

Question: What about the IC50 (Collagenase 3 [3]) of the same compound?
Answer: 2.6 nM

Question: And the IC50 [4]?
Answer: 79 nM

Question: What about the IC50 (Matrilysin) of the same compound?
Answer: 460 nM

Question: And the IC50 [5]?
Answer: 8 nM

Question: Which results are given for `Cc1ccc(-c2ccc(S(=O)(=O)N[C@@H](C(C)C)P(=O)(O)O)cc2)cc1`?
Answer: IC50 [1]: 2.3 nM; IC50 (Stromelysin-1 [2]): 45 nM; IC50 (Interstitial collagenase): 98 nM; IC50 (Collagenase 3 [3]): 3.3 nM; IC50 [4]: 11 nM; IC50 (Matrilysin): 150 nM; IC50 [5]: 4.1 nM; IC50 (Neutrophil collagenase): 0.39 nM

Question: What does the source list for `CC(C)[C@H](NS(=O)(=O)c1ccc(CCc2ccccc2)cc1)P(=O)(O)O`?
Answer: IC50 [1]: 980 nM; inhibition (Stromelysin-1 [6]): 34%; inhibition [7]: 33%; IC50 (Collagenase 3 [3]): 820 nM; IC50 [4]: 6000 nM; IC50 (Matrilysin): 50000 nM; IC50 [5]: 7100 nM; IC50 (Neutrophil collagenase): 260 nM

Question: With `CC(C)[C@H](NS(=O)(=O)c1ccc(-c2ccc(Cl)cc2)cc1)P(=O)(O)O` as the compound, how does the IC50 [1] read?
Answer: 8.7 nM

Question: What about the IC50 (Stromelysin-1 [2]) of the same compound?
Answer: 28 nM

Question: What about the IC50 (Interstitial collagenase) of the same compound?
Answer: 77 nM

Question: And the IC50 (Collagenase 3 [3])?
Answer: 5.3 nM

Question: What about the IC50 [4] of the same compound?
Answer: 47 nM

Question: What about the IC50 (Matrilysin) of the same compound?
Answer: 1700 nM

Question: And the IC50 [5]?
Answer: 21 nM

Question: And the IC50 (Neutrophil collagenase)?
Answer: 0.81 nM

Question: For `COc1ccc(-c2ccc(S(=O)(=O)N[C@H](C(C)C)P(=O)(O)O)cc2)cc1`, which inhibition [8] is on record?
Answer: 63%

Question: What about the IC50 [1] of the same compound?
Answer: 1100 nM

Question: What about the inhibition [9] of the same compound?
Answer: 17%

Question: What about the inhibition (Stromelysin-1 [6]) of the same compound?
Answer: 16%

Question: And the inhibition [7]?
Answer: 5%

Question: And the inhibition (Collagenase 3 [10])?
Answer: 68%

Question: What about the inhibition [11] of the same compound?
Answer: 40%

Question: For `CC(C)[C@H](NS(=O)(=O)c1ccc(-c2ccc(F)cc2)cc1)P(=O)(O)O`, which IC50 [1] is on record?
Answer: 20 nM

Question: And the IC50 (Stromelysin-1 [2])?
Answer: 150 nM

Question: And the IC50 (Interstitial collagenase)?
Answer: 160 nM

Question: And the IC50 (Collagenase 3 [3])?
Answer: 13 nM

Question: What about the IC50 [4] of the same compound?
Answer: 32 nM

Question: And the IC50 (Matrilysin)?
Answer: 1400 nM

Question: What about the IC50 [5] of the same compound?
Answer: 59 nM

Question: What about the IC50 (Neutrophil collagenase) of the same compound?
Answer: 1.1 nM
